Among the data in ChEMBL document CHEMBL3124914, “Cytotoxic clerodane diterpenes from Zuelania guidonia” (J Nat Prod, 2014) are IC50 values, retold here.

In general, IC50 refers to the concentration that gives 50% inhibition.

The subject of one assay is PBMC. Nature of the assay: Cytotoxicity against human PBMC assessed as cell viability after 24 hrs by MTT assay. Format: cell-based. A digest of the protocol: (§1)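 Cells kept at 37 °C, 5% CO2 in RPMI 1640 with 10% heat-inactivated FBS, […] streptomycin, and 100 U/mL penicillin. Seeding per well: 1.2 × 10^4 for MIA-PaCa-2, 4 × 10^4 for CCRF-CEM and CEM-ADR5000, and 2 × 10^5 for PBMCs from healthy donors. Compounds were given in DMSO (0.1% DMSO solvent control) at various concentrations for 24 h. Read-out was MTT, and IC50 was taken by nonlinear regression.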
For orientation: Tetrazolium assays rely on reduction of a dye to a coloured formazan, in cell work by metabolically active cells.

A further assay relates to CCRF-CEM. Nature of the assay: Cytotoxicity against human CCRF-CEM cells assessed as cell viability after 24 hrs by MTT assay. Format: functional, cell-based. The method in brief:
as §1

The nature of assay [1]: Cytotoxicity against human CEM/ADR5000 cells assessed as cell viability after 24 hrs by MTT assay. Format: functional, cell-based. Conditions: ADR5000, 24 h. The method in brief: as §1
A short description of assay [2]: Cytotoxicity against human MIAPaCa2 cells assessed as cell viability after 24 hrs by MTT assay. Conditions: MIA PaCa-2, 24 h. Type of assay: functional, cell-based. A digest of the protocol: as §1

For `C=CC(=C)CC[C@]1(C)[C@H](C)C[C@H](O)[C@@]23C(=C[C@@H](OC(=O)/C=C/c4ccccc4)C[C@@H]12)[C@@H](OC(C)=O)O[C@H]3OC(C)=O` (relative stereo), the IC50 is above 10 µM with PBMC, 1.6 µM in the assay with CCRF-CEM, 4.6 µM in assay [1] and 4.6 µM in assay [2].

Consider `C=CC(=C)[C@@H](O)C[C@]1(C)[C@H](C)C[C@H](OC2OC[C@@H](O)[C@H](O)[C@H]2O)[C@@]23C(=C[C@H](OC(=O)CCCCCCCCC)C[C@@H]12)[C@@H](OC(C)=O)O[C@H]3OC(C)=O` (relative stereo), for which the half-maximal inhibitory concentration (IC50) in the assay on PBMC is above 10 µM; in the assay on CCRF-CEM it was 9.1 µM; in assay [1], above 10 µM; in assay [2], above 10 µM.

Regarding `CCCCCCCCCC(=O)O[C@H]1C=C2[C@@H](OC(C)=O)O[C@@H](OC(C)=O)[C@]23[C@@H](OC2OC[C@@H](O)[C@H](O)[C@H]2O)C[C@@H](C)[C@@](C)(C[C@@H](O)C2=CCOOC2)[C@@H]3C1` (relative stereo), the half-maximal inhibitory concentration (IC50) in the assay with PBMC was above 10 µM; in the assay with CCRF-CEM, 8.4 µM; in assay [1], above 10 µM; in assay [2], above 10 µM.

As for `CC[C@@]1(O)C(=O)OCc2c1cc1n(c2=O)Cc2cc3ccccc3nc2-1` [CAMPTOTHECIN], the IC50 in the assay on PBMC was above 10 µM; with CCRF-CEM it was 0.08 µM; in assay [1], 0.3 µM; in assay [2], above 10 µM.

Turning to `COc1cccc2c1C(=O)c1c(O)c3c(c(O)c1C2=O)C[C@@](O)(C(=O)CO)C[C@@H]3O[C@H]1C[C@H](N)[C@H](O)[C@H](C)O1` [DOXORUBICIN], the IC50 with PBMC is above 10 µM; in the assay with CCRF-CEM, 0.5 µM; in assay [1] it was above 10 µM; in assay [2], 4.8 µM.

Turning to `C=CC(=C)CC[C@]1(C)[C@H](C)C[C@H](OC(=O)CC(O)CCCCCCCCC)[C@@]23C(=C[C@H](O)C[C@@H]12)[C@@H](OC(C)=O)O[C@H]3OC(C)=O` (relative stereo), the IC50 in the assay on PBMC is above 10 µM; in the assay on CCRF-CEM, 2.5 µM; in assay [1], 5.7 µM; in assay [2], 7.4 µM.

As to `CC(=O)O[C@H]1O[C@@H](OC(C)=O)[C@]23C1=C[C@H](O)C[C@H]2[C@](C)(CCC1=CCOOC1)[C@H](C)C[C@@H]3OC(=O)/C=C/c1ccccc1` (relative stereo), the IC50 in the assay on PBMC is above 10 µM; with CCRF-CEM, 1.9 µM; in assay [1], 7.5 µM; in assay [2], 6.9 µM.

As to `CCCCCCCCCC(=O)O[C@H]1C=C2[C@@H](OC(C)=O)O[C@@H](OC(C)=O)[C@]23[C@@H](OC2OC[C@@H](O)[C@H](O)[C@H]2O)C[C@@H](C)[C@@](C)(C[C@H](O)C2=CCOOC2)[C@@H]3C1` (relative stereo), the IC50 in the assay on PBMC is above 10 µM; with CCRF-CEM, 8 µM; in assay [1], above 10 µM; in assay [2], above 10 µM.

Consider `C=CC(=C)CC[C@]1(C)[C@H](C)C[C@H](OC(=O)/C=C/c2ccccc2)[C@@]23C(=C[C@H](O)C[C@@H]12)[C@@H](OC(C)=O)O[C@H]3OC(C)=O` (relative stereo), for which the half-inhibitory concentration (IC50) with PBMC was above 10 µM; with CCRF-CEM it was 5.3 µM; in assay [1], 8.6 µM; in assay [2], above 10 µM.

`C=CC(=C)CC[C@]1(C)[C@H](C)CC[C@@]23C(=CC(=O)C[C@@H]12)[C@@H](OC(C)=O)O[C@H]3OC(C)=O` (relative stereo): the IC50 was above 10 µM in the assay on PBMC, 9.5 µM in the assay with CCRF-CEM, above 10 µM in assay [1] and above 10 µM in assay [2].

Regarding `C=CC(=C)[C@H](O)C[C@]1(C)[C@H](C)C[C@H](OC(=O)CC(O)CCCCCCCCC)[C@@]23C(=C[C@H](O)C[C@@H]12)[C@@H](OC(C)=O)O[C@H]3OC(C)=O` (relative stereo), the IC50 in the assay on PBMC is above 10 µM; in the assay on CCRF-CEM, 5.5 µM; in assay [1], above 10 µM; in assay [2], above 10 µM.
